Legend:
[1] = In vitro plasma stability assay, human plasma; assay type: in vitro ADME; details: 37 °C
Procedure, shortened: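 Compound in DMSO, diluted to a 0.1 mM working solution in DMSO:water (1:1, v/v). Mouse, rat or human plasma thawed and pre-warmed at 37 °C, then mixed 100:1 (plasma:working solution). Incubated at 37 °C, 5% CO2, shaking at 200 rpm. Half-life determined from this plasma incubation.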

[2] = In vitro plasma stability assay, mouse plasma; assay type: in vitro ADME; details: 37 °C, comparison in words
[3] = system: SRBC-vaccinated mice; experiment: SRBC vaccination mouse model, flow cytometry of splenic cells; assay type: in vivo, C57/BL6 mice; details: FX1 80 mg/kg once daily, 8-day course; spleen, day 11
Procedure, shortened: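 Male C57/BL6 mice, 8–12 weeks old, given 100 µL 10% SRBC i.p. on day 0. Compound dosed in 100 µL vehicle from day 3; vehicle controls matched. Spleens taken on day 11 and meshed through a 70 µm strainer. Cells spun 2000 rpm for 10 min, washed in PBS with 2% FBS. Two million mononuclear cells stained for surface and intracellular markers, analysed on a 4-laser LSRII.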

[4] = system: SRBC-vaccinated mice; experiment: SRBC-specific IgM and IgG1 detection in plasma by flow cytometry; assay type: in vivo, C57/BL6 mice; details: mice receiving FX1 (80 mg/kg once daily)
Procedure, shortened: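 Plasma taken on day 11 from SRBC-vaccinated (100 µL 10% i.p.) male C57/BL6 mice given compound or vehicle (100 µL) from day 3, diluted 1:5 in PBS. 5 µL incubated with 20 µL 2% SRBC for 5 min, then 20 min with fluorescent anti-mouse IgM or IgG1. Washed, fixed in 1% PFA, read by flow with isotype controls. MFI normalised to unvaccinated-mouse plasma, as fold change.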

[5] = system: SRBC-vaccinated mice; experiment: Mouse pan IgG and IgM ELISA; assay type: in vivo, C57/BL6 mice; details: 11 days after vaccination
Procedure, shortened: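 Male C57/BL6 mice, 8–12 weeks old, given 100 µL 10% SRBC i.p. on day 0. From 3 days later, 8-day course of test compound (100 µL vehicle, once or three times daily, 5 h apart) or vehicle on the same schedule. Plasma collected at CO2 euthanasia on day 11. Total IgG and IgM measured by commercial ELISA kit per manufacturer. Welch test.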

[6] = system: BCL6; details: cited from earlier work
[7] = cited from earlier work
[8] = system: rhesus macaque; details: FX1 treatment; cited from earlier work

SMILES: O=C(O)CCN1C(=O)/C(=C2/C(=O)Nc3ccc(Cl)cc32)SC1=S [FX1]
- T1/2 in human plasma [1]: 3.29 h
- stability (T1/2) in mouse plasma [2]: significantly longer stability over AP-4-287 in mouse plasma
- GC B cells [3]: can lower GC B
- frequency of CD4+ Tfh within GCs [3]: did not reduce
- SRBC-specific IgM and IgG1 vs vehicle [4]: Lower
- total titer of plasma pan IgG and IgM vs vehicle [5]: no difference
- affinity compared with natural ligand (SMRT) [6]: higher affinity than its natural ligand (SMRT)
- aqueous solubility [7]: poor aqueous solubility
- lymphoid hyperplasia [8]: reversal of lymphoid hyperplasia

— publication PMC8745002 (European journal of immunology, 2021)
